Compound activity deposited in PubChem BioAssay by The Scripps Research Institute Molecular Screening Center.
The list is not random: actives were taken first. Their share in the collection is about 1.8%.
MC4R antag cAMP: antagonists of human melanocortin 4 receptor (MC4R) | inhibition, % at 6.5 µM | MC4R-expressing cells, MTII-stimulated cAMP, LANCE TR-FRET | 0.48% of 360,000 active | P32245;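 active = inhibition above its plate's cutoff, the mean of tested wells on that plate plus 3 SD, cut at about 29% in these data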;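 also: 0% = Melanotan II alone and 100% = Melanotan II plus saturating MCL0020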
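Assay system: human MC4R-expressing U2OS cells; reagent: Melanotan II stimulation of cells; dosing: 6.5 µM single dose; timing: compound 30 min, challenge 1 h, detection 1 h; signal: TR-FRET cAMP assay; replicates: one well per compound, no replicates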
TLR4 MyD88 comp: TLR4-MyD88 interaction inhibition in cells | 0.18% of 200,000 active | AID 861 | inhibition, % at 8.4 µM | HeLa CL3-4 TLR4/MyD88 BLA complementation, FRET ratio; in the data active = inhibition above about 25%;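 also: 0% = vehicle and 100% = reference inhibitor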
Target sequence (O00206 whole entry, looked up): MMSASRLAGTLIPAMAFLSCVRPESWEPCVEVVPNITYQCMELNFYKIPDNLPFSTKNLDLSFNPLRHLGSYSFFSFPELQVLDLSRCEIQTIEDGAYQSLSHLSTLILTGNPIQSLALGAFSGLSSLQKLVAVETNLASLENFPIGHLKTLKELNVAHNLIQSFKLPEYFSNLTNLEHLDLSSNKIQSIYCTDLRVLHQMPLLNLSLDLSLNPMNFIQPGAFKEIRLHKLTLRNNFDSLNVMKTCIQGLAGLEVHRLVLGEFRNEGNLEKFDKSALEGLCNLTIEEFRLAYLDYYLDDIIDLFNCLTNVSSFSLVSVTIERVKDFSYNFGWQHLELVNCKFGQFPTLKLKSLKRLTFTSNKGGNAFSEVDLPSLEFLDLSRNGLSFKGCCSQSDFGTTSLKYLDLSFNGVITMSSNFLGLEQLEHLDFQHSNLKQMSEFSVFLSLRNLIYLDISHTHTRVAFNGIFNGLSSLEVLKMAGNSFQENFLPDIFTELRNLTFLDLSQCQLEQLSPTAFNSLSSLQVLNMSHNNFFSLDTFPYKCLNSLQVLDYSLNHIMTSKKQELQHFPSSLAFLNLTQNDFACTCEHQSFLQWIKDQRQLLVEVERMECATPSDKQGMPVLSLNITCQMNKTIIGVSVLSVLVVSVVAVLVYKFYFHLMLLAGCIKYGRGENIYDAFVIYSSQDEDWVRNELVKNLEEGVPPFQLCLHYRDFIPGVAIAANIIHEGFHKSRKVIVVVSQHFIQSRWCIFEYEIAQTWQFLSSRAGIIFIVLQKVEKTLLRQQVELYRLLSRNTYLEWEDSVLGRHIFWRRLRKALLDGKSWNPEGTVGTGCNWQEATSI
Target sequence (Q99836 whole entry, looked up): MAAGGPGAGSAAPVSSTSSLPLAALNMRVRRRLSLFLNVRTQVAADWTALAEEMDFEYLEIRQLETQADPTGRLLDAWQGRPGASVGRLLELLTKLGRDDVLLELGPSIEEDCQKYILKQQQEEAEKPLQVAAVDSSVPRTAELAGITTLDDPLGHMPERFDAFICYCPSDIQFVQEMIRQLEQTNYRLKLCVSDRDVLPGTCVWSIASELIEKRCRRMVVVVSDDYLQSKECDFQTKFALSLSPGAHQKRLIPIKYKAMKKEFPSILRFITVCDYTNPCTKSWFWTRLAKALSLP
MC4R barr agon: activates human MC4R beta-arrestin recruitment; 0.98% of 360,000 active; AID 540308; activation, % at 8.9 µM; U2OS MC4R beta-arrestin complementation, luminescence; percent of melanotan II response, DMSO zero; P32245;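 active = activation above a per-plate cutoff, the mean activation of sample wells on that plate plus 3 SD, cut at about 8% in these data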
NOD2-RIPK2 inh: NOD2-RIPK2 protein interaction inhibition | O43353 | 0.38% of 360,000 active | CHO BLA complementation NOD2-RIPK2, CCF4 ratio | AID 624267 | inhibition, % at 4.98 µM; in the data active = inhibition above about 21%;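 also: 0% = vehicle only and 100% = reference blocker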
TLR9-MyD88 inh: TLR9-MyD88 interaction inhibition | Q9NR96+Q99836 | CHO BLA complementation TLR9-MyD88, CCF4 FRET ratio | inhibition, % at 4.98 µM | 0.21% of 340,000 active | AID 504734;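 active = inhibition above the mean over all tested compounds plus 3 SD, cut at about 21% in these data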;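 also: 0% = DMSO only wells and 100% = clavulanate BLA inhibitor control wells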
MC4R barr ag: human MC4R beta-arrestin agonism confirmation | U2OS MC4R beta-arrestin recruitment, luminescence; scaled DMSO 0%, Melanotan II 100% | shares compounds with MC4R barr agon | 31% of 2,400 active | activation, % at 8.9 µM;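 active = mean activation across replicates above the hit cutoff set in the earlier primary screen, cut at about 8% in these data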
MOR DOR agonist: OPRM1-OPRD1 heterodimer agonism counter-screen | U2OS PathHunter beta-arrestin, beta-gal luminescence; percent of deltorphin B response, DMSO zero | shares compounds with MC4R barr agon | 5.8% of 2,400 active | activation, % at 9.2 µM;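 active = mean activation across replicates exceeds the hit threshold derived in the earlier primary screen, cut at about 18% in these data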;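 also: 100% = deltorphin B at 0.9 µM final and 0% = DMSO alone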
The depositor's hits bear a star; . = not tested or not shown.

SMILES	MC4R antag cAMP	TLR4 MyD88 comp	MC4R barr agon	NOD2-RIPK2 inh	TLR9-MyD88 inh	MC4R barr ag	MOR DOR agonist
CCSc1nnc(NC(=O)C2CSC3(C)CCC(=O)N23)s1 (centres undefined)	6.7	.	2.0	3.7	-4.9	.	.
COc1cccc(N2CCN(C(=O)CNC(=O)c3sc4ccccc4c3Cl)CC2)c1	-3.6	.	69.5*	-16.2	-1.0	2.5	2.9
Cc1cccc(NC(=O)/C(C#N)=C/c2cn(CC(=O)NCc3ccco3)c3ccccc23)c1C	14.2	-7.3	8.0	2.9	16.0	.	.
C=CCNC(=O)NC(=O)COC(=O)/C(C#N)=C/c1cc(C)n(CCC(C)C)c1C	3.4	8.2	10.4*	-1.3	-0.6	6.6	9.5
COc1ccc(OC2C(=O)N(CCc3ccc(OC)c(OC)c3)C2c2ccc3c(c2)OCO3)cc1 (centres undefined)	22.7	3.7	2.9	1.0	-12.8	.	.
CC(=O)Nc1cc(-c2ccccc2)cn2c(-c3ccc(F)c(Cl)c3)cnc12	-3.4	.	22.0*	3.8	.	20.8*	4.0
Cc1ccc(NC(=S)N2CCCC(CO)C2)c(C)c1 (centres undefined)	11.7	-9.2	-1.5	4.6	4.1	.	.
COc1ccc(/C=N/Nc2ccc(C(F)(F)F)cc2[N+](=O)[O-])cc1O	-7.6	7.3	20.3*	-0.4	-2.6	3.6	4.1
O=C(COC(=O)c1sc2ccccc2c1Cl)Nc1ncc(Cl)cc1Cl	-4.9	-9.6	26.6*	-4.8	-2.3	-1.9	3.6
O=C(COC(=O)/C=C/c1cccc(Cl)c1)NC(=O)NCc1ccccc1	1.1	.	11.4*	1.9	-2.2	2.8	5.4
CCOC(=O)c1[nH]c(C)c(C(=O)OCc2ccccc2F)c1C	-13.8	.	25.8*	11.6	4.0	3.4	7.1
CCO/C([O-])=N/c1sn[n+](C)c1C	3.1	.	-1.9	-13.6	.	.	.
CN1CCN(S(=O)(=O)c2cccc(C(=O)N(Cc3ccccc3)c3ccccc3)c2)CC1	8.6	.	0.9	-4.9	5.3	.	.
O=C1CC(SC(=Nc2ccccc2)Nc2ccccc2)C(=O)N1c1ccc(Cl)cc1 (centres undefined)	10.5	-3.6	12.5*	-0.7	-0.9	-1.2	8.6
Cc1cc(OCC(=O)Nc2sc3c(c2C#N)CC(C)(C)NC3(C)C)c(C(C)C)cc1Cl	3.8	.	13.6*	0.6	0.5	8.5*	7.5
O=C(O)c1cccnc1SCC(=O)C12CC3CC(CC(C3)C1)C2	11.2	.	-0.7	8.0	2.4	.	.
CC(C)c1nc(C(=O)N2CCCC(CCC(=O)N(C)CCc3ccccn3)C2)cs1 (centres undefined)	19.0	10.2	-3.0	-10.0	-4.9	.	.
COc1ccc2[nH]c3c(c2c1)CCN1C(=O)C(CC(=O)NCc2cccc(C(F)(F)F)c2)C[C@H](C(=O)N2CCCCC2)[C@@]31CCc1ccccc1 (some centres undefined)	-12.5	.	1.0	-29.4	-5.2	.	.
CC1CCC(NC(=O)C2CCN(C(=O)Nc3ccccc3)CC2)CC1 (centres undefined)	16.1	.	-0.6	-14.7	-7.8	.	.
O=C(O)CC12CC3CC(C1)CC(n1ncc(NCc4ccccc4)c(Cl)c1=O)(C3)C2	-1.9	.	1.9	-1.1	-0.1	.	.
NC(=O)C1CCN(C(=O)c2ccc(Cl)c(S(=O)(=O)N3CCc4ccccc43)c2)CC1	3.0	.	-1.5	-1.9	-17.9	.	.
CSc1nc(N)nc(SCC(=O)c2ccc(C)cc2)c1C#N	-15.7	-3.2	20.7*	5.1	9.1	21.6*	4.5
COc1ccc(NC(=O)c2ccc(F)c(F)c2)c2ccccc12	5.3	.	20.7*	-2.0	-4.3	-0.8	2.2
COc1ccc(/C=C2\SC(=O)N(CC(=O)Nc3cccnc3)C2=O)cc1OC	7.0	1.4	-1.2	0.0	-9.7	.	.
Cc1ccc(OC(=O)CCC(=O)Nc2ccc(C)c(C)c2)cc1	0.3	.	-0.9	-5.5	4.6	.	.
COC(=O)c1c(C)[nH]c(C(=O)CSc2ccc(Cl)cc2)c1C	7.6	-2.9	28.6*	-2.1	-2.2	11.4*	6.5
CC(=O)Nc1ccc(OC(F)(F)C(F)F)c(NC(C)=O)c1	10.5	-1.9	-0.9	-10.2	3.5	.	.
COc1ccc(NC(=O)CCC(=O)OCC(=O)c2ccc(Oc3ccc([N+](=O)[O-])cc3)cc2)cc1	-3.4	9.1	-1.3	-10.4	2.7	.	.
